Screening data deposited in PubChem by Johns Hopkins Ion Channel Center.
Most compounds without a hit are left out; they make up all but 3.8% or so of the library.
KCNQ1 block: blocks the human KCNQ1 potassium channel | AID 2642 | CHO-K1 KCNQ1, FluxOR thallium flux fluorescence; active compounds read high | 1.3% of 310,000 active | B-score at 10 µM | P51787;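 active = compounds whose thallium flux B-score, printed positive for inhibition, exceeds three library SD while starting fluorescence stays within three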;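 also: channel opened by potassium depolarization with thallium stimulus after 20 min compound exposure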
KCNK9 block: blocks the human KCNK9 two-pore domain potassium channel | Q9NPC2 | HEK293 KCNK9, FluxOR thallium flux fluorescence; active compounds read low | B-score at 10 µM | 1.2% of 310,000 active;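 active = ratio B-score over 3 SD below the library mean, with starting fluorescence within 5 SD of its mean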;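 also: negative B-score means less thallium flux so channel inhibition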
Kir21 block: inhibitors of mouse Kir2.1 inward-rectifier potassium channel | P35561 | HEK293-Kir2.1, FluxOR thallium flux fluorescence; active compounds read low | B-score at 10 µM | 0.85% of 310,000 active;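 active = fluorescence ratio B-score at or below minus 3 SD of library scores, with starting-brightness B-score within 2 SD, cut at about -4.2 in these data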;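 also: channel flux triggered by added potassium and thallium sulfate stimulus; B-score of peak minus minimum fluorescence over baseline after thallium stimulus; more negative B-score means stronger Kir2.1 block with less thallium influx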
Target sequence (P35561 whole entry, looked up): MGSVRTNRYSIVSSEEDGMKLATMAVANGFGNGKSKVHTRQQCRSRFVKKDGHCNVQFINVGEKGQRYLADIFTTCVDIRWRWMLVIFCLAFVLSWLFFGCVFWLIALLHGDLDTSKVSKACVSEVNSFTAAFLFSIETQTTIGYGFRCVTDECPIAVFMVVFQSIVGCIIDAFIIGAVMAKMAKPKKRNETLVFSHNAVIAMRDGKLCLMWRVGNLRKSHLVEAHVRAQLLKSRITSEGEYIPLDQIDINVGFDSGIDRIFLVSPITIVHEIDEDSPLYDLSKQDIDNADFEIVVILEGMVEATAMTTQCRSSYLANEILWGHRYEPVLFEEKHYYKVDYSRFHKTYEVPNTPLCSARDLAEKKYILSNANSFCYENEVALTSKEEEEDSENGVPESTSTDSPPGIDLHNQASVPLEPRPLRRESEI
KCNK3 block: human KCNK3 channel inhibition, primary screen; CHO-KCNK3 thallium flux, FluxOR fluorescence; active compounds read low; B-score at 10 µM; 0.84% of 340,000 active;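 active = B-score under library mean minus 4 SD, starting fluorescence ratio at most library mean plus 5 SD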;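 also: more negative B-score means stronger inhibition of thallium flux through KCNK3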
hERG protect: shields human hERG channel from block by proarrhythmic agents; 0.51% of 310,000 active; CHO-hERG, FluxOR thallium flux, dofetilide IC70 present; activation (rescue from dofetilide block), less the hit threshold, % at 10 µM; AID 1511;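 active = activation above the mean of controls blocked by dofetilide plus 5 SD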;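 also: thallium influx through hERG after potassium depolarization seen as dye fluorescence rise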
KCNQ1 act: potentiators or activators of human KCNQ1 potassium channel; P51787; AID 2648; CHO-K1 KCNQ1, thallium flux FluxOR fluorescence; active compounds read high; 0.35% of 310,000 active; B-score at 10 µM;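 active = fluorescence ratio B-score, a plate-corrected score, at least three library SD, with initial intensity B-score within 5 SD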
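Doses: Single concentration per compound, DMSO matched to controls | Test system: KCNQ1-transfected CHO-K1 cells | Timing: 90 min dye loading and 20 min compound exposure, both at room temperature | Measured by: Kinetic FluxOR thallium fluorescence, 10-s 1-Hz baseline, 110-s post-stimulus read | Medium: Assay buffer with matched DMSO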
KCNQ1 block val: confirmation of human KCNQ1 potassium channel inhibitors; shares compounds with KCNQ1 block; KCNQ1 cell line, FluxOR thallium flux fluorescence; inhibition, % at 10 µM; 93% of 1,600 active; AID 588353;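 active = primary screen active, with duplicate mean exceeding buffer control mean plus 3 SD of buffer wells, cut at about 28% in these data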;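 also: 0% = buffer control ratio and 100% = XE991 inhibitor control ratio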
CHO Tl flux: counter-screen for KCNQ1 inhibitors: effect in parental CHO cells. 21% of 1,600 active. fluorescence ratio (Tl flux) at 10 µM. parental CHO-K1, FluxOR thallium flux fluorescence ratio; active compounds read low; zero means no signal rise above baseline. shares compounds with KCNQ1 block;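 active = mean of duplicate thallium-flux fluorescence ratios in parental host cells more than 5 SD below the buffer control mean, cut at about 0.38 in these data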;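 also: ratio is peak minus minimum fluorescence divided by baseline fluorescence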
KCNQ1 ephys val: confirmation of human KCNQ1 potassium channel inhibitors by electrophysiology; shares compounds with KCNQ1 block; KCNQ1-CHO cells, automated patch clamp current; calls only at 10 µM; 20% of 490 active;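 active = KCNQ1 current drop exceeding 3 SD of negative control wells, seen in both duplicate runs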;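 also: steady state current during a 2 s step from -80 to +40 mV; negative values mean current inhibition and positive values mean potentiation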
KCNQ2 spec: rat KCNQ2 inhibition in KCNQ1 inhibitor specificity screen; shares compounds with KCNQ1 block; KCNQ2 cells, FluxOR thallium flux fluorescence; inhibition, % at 10 µM; 71% of 1,600 active; AID 651746;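 active = mean percent inhibition of the KCNQ2 thallium signal more than 5 SD above the buffer-only control wells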;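 also: KCNQ2 expressed in CHO cells; 0% = buffer control wells and 100% = XE-991 inhibitor control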
KCNQ1-KCNE1 inh: KCNQ1 inhibitor that also blocks human KCNQ1/KCNE1 channel; shares compounds with KCNQ1 block; KCNQ1/KCNE1 cells, FluxOR thallium flux fluorescence; inhibition, % at 10 µM; 77% of 1,600 active;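 active = mean percent inhibition of duplicate wells above the buffer-only control mean plus 3 SD of those controls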;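 also: 0% = buffer only wells and 100% = XE-991 inhibitor control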
Numbers without * were called inactive; i = inactive; . = no result given; + = active, no number.

SMILES	KCNQ1 block	KCNK9 block	Kir21 block	KCNK3 block	hERG protect	KCNQ1 act	KCNQ1 block val	CHO Tl flux	KCNQ2 spec	KCNQ1-KCNE1 inh	others
COC(=O)c1ccccc1NC(=S)N(Cc1ccc2c(c1)OCO2)Cc1cc2cc(C)ccc2[nH]c1=O	i	i	1.3	i	-9	i	.	.	.	.
O=C(Cc1ccc(Cl)c(Cl)c1)Nc1ccccc1N1CCCC1	i	i	-0.2	i	-1	i	.	.	.	.
COCc1nnc(NS(=O)(=O)c2ccc(Br)cc2)s1	i	i	0.42	i	-5	i	.	.	.	.
O=C(Nc1cc(Cl)ccc1-n1cncn1)c1cccc(S(=O)(=O)N2CCOCC2)c1	.	.	.	i	.	.	.	.	.	.
COCCN(C(=S)Nc1cccc(C)c1)C(C)c1cccs1 (stereo not drawn)	i	i	0.04	i	-3	i	.	.	.	.
O=C(Nc1ccccc1)Nc1ccccc1NS(=O)(=O)c1cccs1	10*	i	-0.72	i	-21	i	64*	0.51	64%*	i
O=C(NCCNC(=O)c1ccco1)c1ccc(Cl)c(Cl)c1	i	i	0.68	i	-4	i	.	.	.	.
COc1ccccc1NC(=O)C(Sc1ccccc1)c1ccccc1 (stereo not drawn)	10*	i	0.69	i	-11	i	84*	0.4	112%*	88%*
CCOC(=O)C1(Cc2cccc(OC)c2)CCN(Cc2cnc(C)s2)CC1	i	i	-0.01	i	-6	i	.	.	.	.
CC(NC(=O)COC(=O)c1ccccc1F)C1CC2CCC1C2 (stereo not drawn)	.	.	.	i	.	.	.	.	.	.
CS(=O)(=O)N(Cc1ccc(Cl)cc1)c1ccc(C(=O)NCc2ccccn2)cc1	i	i	-0.43	i	-10	i	.	.	.	.
O=C(Nc1ccc(C(F)(F)F)cc1)C1(c2ccccc2)CC1	i	i	0.18	i	-10	i	.	.	.	.
CS(=O)(=O)c1ncc(Cl)c(C(=O)Nc2ccc(N3CCOCC3)cc2)n1	7*	i	-3.9	i	-27	i	73*	0.41	92%*	108%*
O=c1c2ccccc2nc(SCc2cccc(F)c2)n1C1CCCC1	7*	i	-1	i	-19	i	96*	0.49	81%*	114%*	KCNQ1 ephys val=i
Fc1cccc(NC(=S)NCCc2ccccc2)c1	7*	i	-0.33	i	-9	i	52*	0.56	62%*	i
COc1ccc(Nc2nc(-c3ccccc3)nc3ccccc23)c(OC)c1	11*	i	-0.02	i	-8	i	+	0.41	108%*	i	KCNQ1 ephys val=i
Oc1ccc(NC(=S)N=Nc2c(O)[nH]c3ccc(Br)cc23)cc1	7*	i	0.13	i	-17	i	108*	0.4	75%*	158%*	KCNQ1 ephys val=i
Cc1cccc(OCc2nc(C#N)c(N3CC(C)CC(C)C3)o2)c1 (stereo not drawn)	8*	i	2.2	-12*	-11	i	103*	0.38*	i	104%*
Cc1ccc(CCN2CCN=C2N(C)C)cc1	i	i	2.2	i	-7	i	.	.	.	.
S=C(NCc1ccc(Cl)cc1)Nc1ccccc1	i	i	0.39	i	-7	i	.	.	.	.
CCC(=O)N1N=C(c2ccc(NS(=O)(=O)c3ccccc3)cc2)CC1c1ccco1 (stereo not drawn)	.	.	.	i	.	.	.	.	.	.
O=C(COC(=O)c1ccc(Cl)c(S(=O)(=O)N2CCOCC2)c1)NCc1ccco1	i	i	-0.01	i	-9	i	.	.	.	.
COc1ccccc1-c1c(C)nn2c(N3CCCCCC3)cc(C)nc12	8*	i	0	i	-16	i	0	0.49	85%*	i
Oc1cccc(NC(=S)Nc2ccc(SC(F)F)cc2)c1	10*	i	-0.11	i	-13	i	68*	0.53	i	90%*
CN(CC(=O)Nc1cccc(F)c1)C(=O)c1cn(-c2ccccc2)nc1-c1ccccc1	8*	i	0.81	i	-19	i	74*	0.42	74%*	93%*
SMILES	KCNQ1 block	KCNK9 block	Kir21 block	KCNK3 block	hERG protect	KCNQ1 act	KCNQ1 block val	CHO Tl flux	KCNQ2 spec	KCNQ1-KCNE1 inh	others
COc1ccc(-c2cc(-c3ccc(C)cc3)nc(SCc3nnc(-c4ccccc4)o3)c2C#N)cc1OC	i	i	-0.03	i	-1	i	.	.	.	.
c1cn(CCCNC2CCCCCCC2)cn1	i	i	-0.02	i	-3	i	.	.	.	.
Cc1cc(OCC(=O)Nc2ccncc2)ccc1Br	13*	i	0.66	i	-14	i	72*	0.54	i	i
O=C(c1cc(-c2ccccc2)nn1-c1ccccc1)N1CCN(S(=O)(=O)c2ccc(F)cc2)CC1	6*	i	1.2	i	-10	i	57*	0.46	81%*	37%*
CCCCNc1c2c3c(cccc3n(C)c1=O)C(=O)c1ccccc1-2	29*	i	-12	i	-38	i	+	0.013*	i	i
COc1ccc(OCC2CCCN(Cc3nc(CC4CC4)no3)C2)cc1 (stereo not drawn)	i	i	0.15	i	-4	i	.	.	.	.
Cc1nc2ccc(NS(=O)(=O)c3ccc(C)c(C)c3)cc2s1	7*	i	-0.02	i	-7	i	68*	0.52	i	i
COc1ccc(CN(C)C(=O)c2ccc(Oc3ccccc3)cc2)cc1F	i	i	0.98	i	-13	i	.	.	.	.
O=[N+]([O-])c1ccc(NNS(=O)(=O)c2cc(Cl)ccc2Cl)nc1	i	i	-0.48	i	-6	i	.	.	.	.
CC(C)c1ccc(OCC(=O)NC2CCCC2)cc1	i	i	-1	i	-8	i	.	.	.	.
